# In the library only some 4% were active in any assay of this set; here they are far more common.
# TAAR1 antag – antagonists of human TAAR1; Q96RJ0; CHO RD-HGA16 TAAR1, Fluo-8 calcium fluorescence, antagonist; inhibition, % at 3 µM; 1.5% of 360,000 active;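 active = inhibition above a per-plate cutoff, the mean inhibition of test compounds on that plate plus 3 SD, cut at about 49% in these data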;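 note: 0% = DMSO plus EC80 beta-PEA response and 100% = DMSO alone without agonist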
# Target sequence (Q96RJ0 whole entry, looked up): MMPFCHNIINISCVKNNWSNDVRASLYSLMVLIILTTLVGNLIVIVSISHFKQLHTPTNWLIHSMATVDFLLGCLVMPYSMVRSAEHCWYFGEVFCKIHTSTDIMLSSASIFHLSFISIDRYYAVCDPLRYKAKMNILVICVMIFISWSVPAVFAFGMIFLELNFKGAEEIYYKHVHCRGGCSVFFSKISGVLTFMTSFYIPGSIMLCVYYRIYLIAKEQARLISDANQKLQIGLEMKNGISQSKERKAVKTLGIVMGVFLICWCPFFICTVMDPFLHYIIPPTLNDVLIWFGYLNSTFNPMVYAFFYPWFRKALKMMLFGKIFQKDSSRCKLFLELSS
#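 System: CHO RD-HGA16 cells bearing hTAAR1. Reagent: EC80 β-phenethylamine stimulus. Schedule: seeding 17-24 h prior, 75-min 37 °C, 30-min RT dye loading. Signal: Fluo-8 intracellular calcium dye fluorescence, real-time kinetic reads. Read-out: % inhibition from peak post-agonist over basal fluorescence ratio. Benchmarks: vehicle wells and EC80 agonist wells. Replicates: n of 1.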
# OX1R antag-1 – antagonists of human orexin 1 receptor (OX1R). O43613. OX1R-expressing cells, FRET antagonist read-out. inhibition, % at 6.6 µM. 1.8% of 330,000 active. AID 485270; in the data active = inhibition mostly above about 38%, no sharp cut-off; inactive = mostly below about 40%;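 note: 0% = agonist challenge alone and 100% = reference antagonist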
# Target sequence (O43613 whole entry, looked up): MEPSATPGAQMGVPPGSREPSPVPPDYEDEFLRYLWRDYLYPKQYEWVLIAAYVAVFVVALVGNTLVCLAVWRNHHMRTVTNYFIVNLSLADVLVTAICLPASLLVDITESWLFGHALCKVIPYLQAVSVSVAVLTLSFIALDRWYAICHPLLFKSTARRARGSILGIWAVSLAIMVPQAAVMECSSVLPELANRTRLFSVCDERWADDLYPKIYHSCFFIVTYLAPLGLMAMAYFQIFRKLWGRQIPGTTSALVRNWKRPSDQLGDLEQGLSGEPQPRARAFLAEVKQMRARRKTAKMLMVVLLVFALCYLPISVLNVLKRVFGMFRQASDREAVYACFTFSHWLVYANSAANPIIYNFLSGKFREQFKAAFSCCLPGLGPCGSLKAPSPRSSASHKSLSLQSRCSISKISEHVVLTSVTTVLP
# CHO parental Ca – signal in parental CHO cells, OX1R antagonist counter-screen. parental CHO-K1, ATP-induced calcium, Fluo-8 fluorescence. inhibition, % at 5.6 µM. 0.63% of 330,000 active. AID 463079;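 active = inhibition above that plate's mean sample inhibition plus 3 SD, cut at about 26% in these data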;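 note: 0% = ATP-challenged DMSO wells and 100% = DMSO wells without ATP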
#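 test system = CHO parental line | reagent = ATP stimulus | measured by = intracellular calcium via Fluo-8 no-wash fluorescent dye | control set = ATP and no-ATP DMSO wells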
# TAAR1 ag – agonists of human TAAR1. Q96RJ0. CHO RD-HGA16 TAAR1, Fluo-8 calcium fluorescence; vehicle wells 0%, saturating PEA agonist 100%. activation, % at 3 µM. 0.99% of 360,000 active. AID 624467;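 active = activation above the mean activation of all test compounds in the run plus 3 SD, cut at about 38% in these data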
#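 Test system: RD-HGA16 (CHO) cells co-expressing Gα16 and hTAAR1 / Benchmarks: DMSO vehicle as 0%, PEA at EC100 as 100% / Repeats: no replicates (n 1) / Measure: % activation from peak over basal fluorescence ratio, DMSO-to-PEA scaled / Timing: 17-24 h plating, Fluo-8 75 min 37 °C, 30 min RT / Technique: kinetic Fluo-8 calcium fluorescence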
# OX1R antag-2 – human HCRTR1 antagonism | O43613 | CHO/OX1R cells, Fluo-8 calcium fluorescence, orexin A | inhibition, % at 5 µM | 0.43% of 330,000 active | AID 434989;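 active = inhibition above its plate's threshold, mean inhibition of all tested compounds on the plate plus 3 SD, cut at about 37% in these data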;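 note: 0% = orexin A challenge wells and 100% = SB-334867-A antagonist wells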
# TAAR1 ag conf – human TAAR1 agonism, confirmed; CHO RD-HGA16 TAAR1, Fluo-8 calcium fluorescence; scaled: DMSO 0%, maximal phenethylamine 100%; shares compounds with TAAR1 ag; 82% of 2,400 active; activation, % at 3 µM; AID 651783;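 active = activation above a cutoff set at the run's mean compound activation plus 3 SD, cut at about 39% in these data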
# Ga16 ag counter – counter-screen for TAAR1 agonists: nonselective agonists in parental cells; shares compounds with TAAR1 ag; AID 651787; CHO-Ga16 parental, Fluo-8 calcium fluorescence; normalized to maximal ATP response, DMSO zero; 50% of 2,400 active; activation, % at 3 µM;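 active = activation above the run cutoff, the mean activation over all tested wells plus 3 SD, cut at about 12% in these data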;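 note: 0% = DMSO wells and 100% = maximal ATP response on the peak over basal ratio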
# TAAR1 desensitize – TAAR1 response desensitization, agonist counter-screen; shares compounds with TAAR1 ag; CHO RD-HGA16 hTAAR1, Fluo-8 calcium, beta-PEA response inhibition; inhibition, % at 3 µM; 46% of 2,400 active; AID 651951;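 active = inhibition above the run cutoff, the mean inhibition of all test compounds plus 3 SD, cut at about 49% in these data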;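 note: beta-PEA stimulus applied at its EC80; loss of beta-PEA calcium signal after compound pretreatment read as receptor desensitization; 0% = DMSO with beta-PEA at EC80 and 100% = DMSO alone without agonist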
# Ga16 nonsel ant – nonselective Ga16 antagonism, counter-screen; AID 651952; 39% of 2,400 active; inhibition, % at 3 µM; shares compounds with TAAR1 ag; CHO-Ga16 ATP-induced calcium, Fluo-8 fluorescence;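 active = inhibition above the plate's mean compound inhibition plus 3 SD, computed per plate, cut at about 22% in these data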;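 note: 0% = EC80 ATP with DMSO and 100% = DMSO wells without ATP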
# * marks the source's active call; other numbers are inactive results; / = no result shown; + = active, no number.
SMILES,TAAR1 antag,OX1R antag-1,CHO parental Ca,TAAR1 ag,OX1R antag-2,TAAR1 ag conf,Ga16 ag counter,TAAR1 desensitize,Ga16 nonsel ant
COC(=O)c1sc(NC(=S)NC(=O)c2ccccc2Cl)nc1C,-14.8,6.8,-5.8,50.4*,-6.2,29.3,22.9*,11.3,12.1
COc1ccc(C(=O)N/C(=C\c2cn(C)c3ccccc23)C(=O)N2CCN(C)CC2)cc1OC,-33.5,5.8,-15.6,3.1,-14.2,/,/,/,/
CCN1CCN(CCNC(=O)c2ccc(/C=C3/Sc4ccccc4N(Cc4ccccc4C)C3=O)cc2)CC1,32.4,/,/,59.8*,/,72.0*,46.4*,64.7*,56.3*
COc1ccc(C(=O)NC(=S)NNC(=O)[C@H]2C[C@@H]2c2ccccc2)cc1OC,49.4*,7.5,-7.0,120.6*,-28.2,90.3*,70.4*,70.1*,43.3*
CCc1nc2c(c(=O)c3ccccc3n2C)c(=O)n1C1CCCCCC1,-2.6,32.2,-7.5,65.6*,-15.4,74.0*,55.0*,30.2,12.6
CC(C)c1ccc(NC(=O)CN2C(=O)NC3(CCCCCCC3)C2=O)cc1,-14.6,21.4,-9.5,-2.1,-7.2,/,/,/,/
COc1ccccc1Cc1c(-c2ccccc2)nc2ccc(C)cn12,-3.1,/,/,-0.4,/,/,/,/,/
Cn1c(N2CCN(C(=O)Nc3ccc(F)cc3)CC2)nc2ccccc21,-7.9,3.0,-22.8,1.8,-14.5,/,/,/,/
CCN(CC)C1=CC2=CC(=C(C#N)C#N)CCC2CC1 (stereo not given),109.2*,28.0,99.1*,999.8*,106.5*,+,+,106.4*,103.0*
Cc1ccc2c(c1)c1c(n2CCc2ccc(C)nc2)CCN(C)C1,-1.4,-0.7,-20.5,11.9,-37.6,/,/,/,/
CCOc1ccc(N2C(=O)CC(NCc3ccc(S(N)(=O)=O)cc3)C2=O)cc1 (stereo not given),-11.0,6.5,2.1,45.0*,-5.2,6.5,1.9,-13.3,-1.6
COc1cc(N=c2ssnc2Cl)c(OC)cc1Cl,29.0,10.9,-3.8,58.6*,12.4,49.1*,38.1*,33.6,32.8*
CCc1cc(C(=O)Cc2cnn(-c3ccccc3)c2)c(O)cc1O,62.9*,5.8,0.0,48.9*,5.3,50.0*,48.2*,80.4*,52.4*
O=[N+]([O-])c1ccc2c(c1)nc1n2CCSC1,-9.4,17.7,-8.8,2.4,-8.0,/,/,/,/
Cc1nn(-c2ccccc2)c(C)c1-c1cc(C(=O)N/N=C/c2ccc(O)cc2)[nH]n1,8.1,18.7,-9.8,2.8,-15.2,/,/,/,/
Cc1nc2cc(NC(=O)Nc3ccccc3Cl)ccc2n1C,2.1,7.5,2.0,8.5,-22.1,/,/,/,/
CCn1c(C)nc2cc(C(=O)NNC(=S)Nc3ccc(Cl)cc3)ccc21,2.4,7.9,-13.9,54.4*,-19.9,61.4*,3.8,33.2,8.7
CCOC(=O)C(NC(C)=O)(OCc1ccc(F)cc1)C(F)(F)F (stereo not given),-0.3,7.7,-9.3,1.6,-12.6,/,/,/,/
C#CCOCCOCCOCCNc1nc(N2CCN(C(=O)[C@H](CCC(=O)O)n3cc([C@@H](N)[C@H](C)CC)nn3)CC2)nc(N2CCN(C(=O)[C@H](CCC(=O)O)n3cc([C@@H](N)CCSC)nn3)CC2)n1,16.3,-1.3,-3.8,1.4,-2.5,/,/,/,/
COc1ccc(CC(=O)NC(=S)Nc2ccc(S(N)(=O)=O)cc2)cc1,28.4,2.3,17.1,80.9*,8.6,88.2*,39.6*,46.5,27.9*
Cn1c(C(=O)N2CCN(c3nc4ccccc4s3)CC2)cc2sccc21,24.7,22.5,-12.2,45.9*,-10.4,26.3,14.4*,41.9,24.6*
O=C(CCc1ccccc1)NCCSCc1c(F)cccc1Cl,2.1,27.4,-17.2,0.5,-27.6,/,/,/,/
O=C(NCCc1ccccc1)c1cc(-c2ccco2)on1,-12.5,1.0,27.6,46.9*,6.2,44.1*,1.6,5.8,2.3
COc1ccc(C(=O)NNC(=S)NC(=O)c2ccc(Br)o2)cc1OC,10.6,20.2,-0.6,49.9*,8.8,21.1,12.9*,11.8,8.6
ClC(/C=N/n1cnnc1)=C/c1ccccc1,-6.9,1.6,-1.7,76.1*,15.4,61.6*,30.2*,8.0,17.5
SMILES,TAAR1 antag,OX1R antag-1,CHO parental Ca,TAAR1 ag,OX1R antag-2,TAAR1 ag conf,Ga16 ag counter,TAAR1 desensitize,Ga16 nonsel ant
COc1ccc(-c2cnc3c(c2)CCC3(C#N)C#N)cc1,-19.4,10.6,-6.3,6.8,-2.4,/,/,/,/
CCCCN(C)C1=CC2=CC(=C(C#N)C#N)CCC2CC1 (stereo not given),107.9*,25.1,101.1*,992.4*,106.3*,762.6*,872.4*,106.3*,102.9*
Cc1onc(-c2ccccc2)c1C(=O)N/N=C/c1cccs1,3.6,5.6,-6.7,1.0,-4.3,/,/,/,/
CCC(CC)NC(=O)CON=C1c2ccccc2-c2ccccc21,21.4,51.4*,-21.1,43.2*,-13.0,14.2,10.4,20.0,8.2
COc1ccc(NCC(=O)Nc2c(C)cccc2C)cc1S(=O)(=O)N1CCOCC1,-21.4,/,/,3.3,/,/,/,/,/
CN(CCc1ccccc1)c1cc2c(c3c1ccn3C)C1CCC2C1 (stereo not given),38.8,/,/,81.5*,/,52.0*,1.4,-5.7,3.8
COc1cc(OC)cc(C(=O)NC(=S)NNC(=O)Cc2cccs2)c1,15.7,6.0,-12.6,80.3*,-15.8,56.2*,36.8*,27.7,16.1
C[C@@H]1ON(C)[C@H]2C[C@H]3c4cc(-c5cccc(Cl)c5)ccc4CCN3C[C@@H]12,-14.9,/,/,-0.3,/,/,/,/,/
Cc1ccc(S(=O)(=O)C2(C(=O)NCCc3ccccc3)CC2)cc1,1.7,9.5,-10.5,50.1*,-29.1,82.4*,0.1,34.6,4.9
O=C(O)C1C2CCC(C2)C1C(=O)NCCc1ccc(F)cc1 (stereo not given),79.0*,-2.0,-7.6,78.3*,-3.3,77.2*,6.2,55.4*,13.0
Cc1ccc(C(=O)Nc2cccc(C(F)(F)F)c2)cc1Nc1cnccn1,-6.2,34.5,-7.1,5.4,-10.2,/,/,/,/
CCOCCc1nnc(NC(=O)CCc2ccccc2)s1,-5.2,9.1,-1.0,3.0,-15.8,/,/,/,/
CCNC(=O)N(C)[C@H]1C[C@H]2c3[nH]c4c(-c5ccc6c(c5)OCO6)cccc4c3CCN2C(=O)[C@H]1[C@H](C)O,4.1,/,/,7.2,/,/,/,/,/
Cc1c(C(=O)NCc2n[nH]c(=S)n2-c2ccc(F)cc2)cccc1[N+](=O)[O-],0.9,6.1,0.9,0.2,-9.1,/,/,/,/
Cc1nc(N)nc(N)c1/C=C/C(C)(C)c1ccc(Cl)cc1,40.5,/,/,53.5*,/,71.9*,41.8*,72.2*,48.0*
CCCCCCCCN1C(=O)[C@@H](CC(=O)NCCCOCCCC)C[C@@]2(C(=O)OC)C1=C[C@H](C(C)(C)C)O[C@@H]2C,-16.6,/,/,-1.6,/,/,/,/,/
O=C(COC(=O)/C=C/c1cccc(C(F)(F)F)c1)NCc1cccs1,66.5*,2.8,36.1*,78.9*,8.5,65.7*,43.9*,44.9,19.4

# Screening data: PubChem, The Scripps Research Institute Molecular Screening Center
